Consider eight compounds from ChEMBL document CHEMBL3352217, “Expanding the results of a high throughput screen against an isochorismate-pyruvate lyase to enzymes of a similar scaffold or mechanism” (Bioorg Med Chem, 2014).

Experiment [1] can be described thus: Inhibition of Pseudomonas aeruginosa PAO1 PchB expressed in Escherichia coli BL21(DE3) using isochorismate as substrate assessed as salicylate production by fluorescence spectrometry. Summed up: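 Untagged PchB at 50 nM in 50 mM potassium phosphate pH 8. […] Initial velocities at 25 °C were taken from salicylate fluorescence (ex 310/em 430 nm) over 120 s of the linear phase. IC50 came from dose-response percent inhibition.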

Experiment [2] concerns the target T1, Salicylate synthetase, Irp9 (Yersinia enterocolitica, UniProt Q9X9I8).
T1 sequence (Q9X9I8 whole entry): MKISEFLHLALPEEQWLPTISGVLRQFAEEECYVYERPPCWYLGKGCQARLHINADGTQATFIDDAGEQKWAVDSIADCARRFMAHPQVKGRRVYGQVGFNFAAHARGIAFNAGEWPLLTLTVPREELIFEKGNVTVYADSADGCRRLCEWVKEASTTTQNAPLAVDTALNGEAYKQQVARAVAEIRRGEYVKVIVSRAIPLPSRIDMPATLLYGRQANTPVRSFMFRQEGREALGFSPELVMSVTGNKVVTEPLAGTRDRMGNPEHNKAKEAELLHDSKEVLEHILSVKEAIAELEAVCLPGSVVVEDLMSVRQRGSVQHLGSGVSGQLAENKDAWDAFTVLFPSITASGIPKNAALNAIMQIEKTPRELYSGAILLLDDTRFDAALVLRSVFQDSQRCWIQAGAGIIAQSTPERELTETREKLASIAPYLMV
The experiment in a line: Inhibition of Yersinia enterocolitica Irp9 using chorismate as substrate assessed as salicylate production by fluorescence spectrometry. The method in brief:
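Irp9 at 100 nM in 50 mM Tris-HCl pH 7.5, 10 mM MgCl2, 10% glycerol. Reaction was started with chorismate, with inhibitor concentration varied. Initial velocities at 25 °C were taken from salicylate fluorescence (ex 310/em 430 nm) over 120 s of the linear phase. IC50 came from the dose-response.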

Experiment [3] in a line: Inhibition of Pseudomonas aeruginosa PAO1 PchB expressed in Escherichia coli BL21(DE3) using isochorismate as substrate assessed as pyruvate production after 10 mins by microplate reader analysis. The method in brief: (§1)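 Pyruvate output at 25 °C, with PchB at 50 nM in 50 mM potassium phosphate pH 8 started with isochorismate, or Irp9 at 200 nM started with chorismate. Substrate was above the 10 µM Km and inhibitor was varied. Samples taken at 2-min points were quenched in 0.25 g/L DNPH in 1 M HCl and held 10 min at 37 °C. NaOH was added and A515 read, converted to pyruvate by standard curve. Runs were in triplicate, giving IC50.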

In experiment [4] the target is T1, Salicylate synthetase, Irp9. The experiment in a line: Inhibition of Yersinia enterocolitica Irp9 using chorismate as substrate assessed as pyruvate production after 10 mins by microplate reader analysis. The method in brief: as §1
For experiment [5], the target named is T2, Bifunctional chorismate mutase/prephenate dehydratase (Escherichia coli (strain K12), UniProt P0A9J8).
T2 sequence (P0A9J8 whole entry): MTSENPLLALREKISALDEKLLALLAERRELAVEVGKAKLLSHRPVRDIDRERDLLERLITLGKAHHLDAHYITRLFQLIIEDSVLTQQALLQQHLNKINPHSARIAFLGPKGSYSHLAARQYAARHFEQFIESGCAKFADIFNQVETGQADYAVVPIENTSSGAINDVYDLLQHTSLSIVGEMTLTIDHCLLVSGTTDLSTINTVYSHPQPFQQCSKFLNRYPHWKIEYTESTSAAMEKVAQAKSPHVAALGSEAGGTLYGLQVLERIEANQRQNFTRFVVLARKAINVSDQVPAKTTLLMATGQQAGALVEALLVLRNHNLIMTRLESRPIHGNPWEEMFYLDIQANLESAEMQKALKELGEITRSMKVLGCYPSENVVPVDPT
The experiment in a line: Inhibition of Escherichia coli K-12 EcCM expressed in Escherichia coli BL21 Star (DE3) pLysS using chorismate as substrate assessed as disappearance of chorismate by stopped-flow analysis. Summed up: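 His-tagged EcCM domain was Ni-affinity and size-exclusion purified. Post-mixing concentrations were 500 nM enzyme, chorismate at Km (600 µM) and inhibitor 0–500 µM. Rate was the A310 decrease over 30 s, in triplicate, giving IC50.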

The next experiment deals with Yersinia enterocolitica. Kind of experiment: Antimicrobial activity against Yersinia enterocolitica ATCC 9610 after 24 hrs by microplate reader analysis in presence of 5 uM FeCl3. The format is functional, organism-based. The following applies: ATCC 9610, 24 h. The method in brief:
(§2)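 Overnight LB cultures were diluted to OD600 0.5 in PMH-D medium. Cells were added to PMH-D containing FeCl3, either 5 µM (iron-limited) or 200 µM (iron-rich), with inhibitor at 0–5 mM (DMSO vehicle). Plates were shaken at 37 °C for 24 h. Cells were then pelleted, the medium was removed, and cells were resuspended in LB. A600 was read. Growth was normalized to no-inhibitor cultures to give EC50.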

A short description of experiment [6]: Competitive inhibition of Pseudomonas aeruginosa PAO1 PchB expressed in Escherichia coli BL21(DE3) using isochorismate as substrate. The method in brief: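 Untagged PchB at 50 nM final, in 50 mM potassium phosphate pH 8 (plus 1 mM TCEP for stopped-flow runs), at 25 °C. Isochorismate was varied up to 75 µM and inhibitor up to 1.5 µM. Salicylate formation was followed by fluorescence (excitation 310 nm; emission 430 nm or 360 nm cutoff) as linear initial velocities, over 120 s on a cuvette fluorimeter or 30 s by stopped-flow.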

In experiment [7] the test system is Pseudomonas aeruginosa. Kind of experiment: Antimicrobial activity against Pseudomonas aeruginosa PAO1 PchE deletion mutant after 24 hrs by microplate reader analysis in presence of 5 uM FeCl3. The following applies: PAO1, 24 h. The format is functional, organism-based. The method in brief:
as §2

Experiment [8] deals with Pseudomonas aeruginosa. Kind of experiment: Antimicrobial activity against wild-type Pseudomonas aeruginosa PAO1 after 24 hrs by microplate reader analysis in presence of 5 uM FeCl3. Particulars: PAO1, 24 h. The format is functional, organism-based. Summed up:
as §2

For experiment [9], the system named is Pseudomonas aeruginosa. Kind of experiment: Antimicrobial activity against Pseudomonas aeruginosa PAO1 PvdA deletion mutant after 24 hrs by microplate reader analysis in presence of 200 uM FeCl3. The format is functional, organism-based. Summed up:
as §2

The target in experiment [10] is T1, Salicylate synthetase, Irp9. The experiment in a line: Competitive inhibition of Yersinia enterocolitica Irp9 using chorismate as substrate. The method in brief:
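Stopped-flow kinetics at 25 °C in 50 mM Tris pH 7.5, 10 mM MgCl2, 10% glycerol. Final Irp9 was 100 nM, chorismate 0–40 µM and inhibitor 0–10 µM. Enzyme plus inhibitor was mixed with chorismate. Initial velocities came from the rise in salicylate fluorescence (ex 310 nm, 360 nm cutoff filter) over 30 s. Ki and inhibition mode were derived from these rates.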

Experiment [11] addresses T2, Bifunctional chorismate mutase/prephenate dehydratase. The experiment in a line: Competitive inhibition of Escherichia coli K-12 EcCM expressed in Escherichia coli BL21 Star (DE3) pLysS using chorismate as substrate. The method in brief: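 N-terminally His-tagged chorismate mutase domain of pheA, purified by Ni-chelate and size-exclusion chromatography. Enzyme with inhibitor mixed 1:1 with chorismate. Final concentrations: enzyme 500 nM, chorismate 0–2 mM, inhibitor 0–50 µM. Initial rates read as the 30 s decrease in absorbance at 310 nm, giving Ki and inhibition mode.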

The subject of experiment [12] is Pseudomonas aeruginosa. The experiment in a line: Antimicrobial activity against Pseudomonas aeruginosa PAO1 PvdA deletion mutant after 24 hrs by microplate reader analysis in presence of 5 uM FeCl3. The format is functional, organism-based. Particulars: PAO1, 24 h. Summed up: as §2
Experiment [13] deals with Pseudomonas aeruginosa. The experiment in a line: Antimicrobial activity against wild-type Pseudomonas aeruginosa PAO1 after 24 hrs by microplate reader analysis in presence of 200 uM FeCl3. The format is functional, organism-based. Summed up:
as §2

In experiment [14] the test system is Pseudomonas aeruginosa. The experiment in a line: Antimicrobial activity against Pseudomonas aeruginosa PAO1 PchE deletion mutant after 24 hrs by microplate reader analysis in presence of 200 uM FeCl3. The format is functional, organism-based. The method in brief:
as §2

The next experiment deals with Escherichia coli. Kind of experiment: Ratio of I50 to Km for Escherichia coli Chorismate mutase. Summed up: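 N-His-tagged E. coli chorismate mutase domain (PheA), 500 nM. Chorismate at its Km (600 µM), inhibitor 0–500 µM, all post-mixing. Initial rates from A310 decrease over 30 s, in triplicate. I50 is the concentration giving 50% inhibition at substrate = Km, divided by Km.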

Experiment [15] is described as follows: Inhibition of Pseudomonas aeruginosa PAO1 PchB.

Consider `O=C(O)c1cccc(S(=O)(=O)Nc2ccccc2C(=O)O)c1`, for which the IC50 in [1] is 0.25 µM; in experiment [2], “Not Active”; in experiment [3], 0.22 µM; in [4] it was “Not Active”; in [5] it was 170 µM.

In the case of `O=C1S/C(=C/c2cc([N+](=O)[O-])cc([N+](=O)[O-])c2O)C(=O)N1c1ccccc1`, the 50% inhibitory concentration (IC50) in [1] was 1.4 µM; in experiment [3] it was 1.4 µM; in experiment [4] it was “Not Active”; in experiment [5], 85 µM.

As for `COC(=O)Oc1c(Cl)cc2oc(=O)sc2c1[N+](=O)[O-]`, the concentration for half-maximal inhibition (IC50) was 3.3 µM in experiment [1], 1.8 µM in experiment [3], “Not Active” in experiment [4] and 45 µM in experiment [5].

In the case of `COC(=O)Oc1c([N+](=O)[O-])cc2oc(=O)sc2c1[N+](=O)[O-]`, the 50% effective concentration (EC50) with Yersinia enterocolitica is 2300 µM; with Pseudomonas aeruginosa [7], greater than 5000 µM; in the experiment with Pseudomonas aeruginosa [8] it was greater than 5000 µM; with Pseudomonas aeruginosa [9], “Not Active”; in the experiment on Pseudomonas aeruginosa [12], greater than 5000 µM; in the experiment with Pseudomonas aeruginosa [13], “Not Active”. Moreover, the EC50 entry with Pseudomonas aeruginosa [14] is given as “Not Active”. For the same compound, the inhibition constant (Ki) in experiment [6] was found to be 0.35 µM; in experiment [10], 0.8 µM; in experiment [11], 40 µM. In addition, the IC50 in experiment [1] amounted to 0.87 µM; in experiment [3], 0.53 µM; in [5] it was 32 µM.

For the compound `O=C(O)C1CC2(C(=O)O)C=CC(O)C(C2)O1` (configuration not stated), in the experiment on Escherichia coli, the Ratio was 0.008. The Ki in experiment [15] came out at 2 µM.

For the compound `O=C(O)c1cc(S(=O)(=O)Nc2ccccc2C(=O)O)ccc1Br`, the IC50 was 0.24 µM in experiment [1]; “Not Active” in experiment [2]; 0.094 µM in experiment [3]; “Not Active” in experiment [4]; 200 µM in experiment [5].

As for `O=P(O)(O)C12CC3CC(CC(C3)C1)C2`, the Ki in [15] was greater than 5000 µM.

Turning to `O=c1oc2cc(Br)c(O)c(Br)c2s1`, the IC50 in experiment [1] came to 10 µM; in experiment [3], 10 µM; in [5], 120 µM.

One may read the IC50 as the concentration needed to halve the response being measured. A word on the EC50: it is the concentration giving half of the maximal effect. Usually Ki stands for the dissociation constant of the complex between target and ligand, obtained from inhibition or displacement.
